Rows were chosen to be rich in hits. Some 1.8% of all compounds tested hit in one or more screens of this group.
M4 ag – human M4 muscarinic receptor agonists, primary screen, CHO-K1 cells, Fluo-8 calcium fluorescence | activation, % at 3 µM | 360,000 tested, 0.14% active | CHO-K1 hM4/Gqi5; vehicle 0%, full acetylcholine response 100% | AID 624127, 2012 | Muscarinic acetylcholine receptor M4 (Homo sapiens), P08173;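 active = activation above the run mean over all test wells plus 3 SD, cut at about 32% in these data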;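 also: peak over basal fluorescence ratio per well then scaled between controls; 0% = DMSO wells and 100% = acetylcholine at EC100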
Target sequence (P08173 whole entry, looked up): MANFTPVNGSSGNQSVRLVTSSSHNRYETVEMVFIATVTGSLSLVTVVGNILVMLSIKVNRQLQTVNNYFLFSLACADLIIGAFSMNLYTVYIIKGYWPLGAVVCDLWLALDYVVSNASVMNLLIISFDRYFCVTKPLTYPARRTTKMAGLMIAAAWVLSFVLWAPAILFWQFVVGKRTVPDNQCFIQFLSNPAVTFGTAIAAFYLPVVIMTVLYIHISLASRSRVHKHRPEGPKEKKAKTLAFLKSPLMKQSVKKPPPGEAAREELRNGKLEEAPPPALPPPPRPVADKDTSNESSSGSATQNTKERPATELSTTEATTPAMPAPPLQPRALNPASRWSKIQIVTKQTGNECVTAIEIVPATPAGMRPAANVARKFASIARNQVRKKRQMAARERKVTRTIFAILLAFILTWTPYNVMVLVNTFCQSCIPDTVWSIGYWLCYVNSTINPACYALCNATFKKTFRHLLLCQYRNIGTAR
M4 antag – human M4 muscarinic receptor antagonists, primary screen, CHO cells, Fluo-8 calcium fluorescence. Muscarinic acetylcholine receptor M4 (Homo sapiens), P08173. CHO-hM4 cells, ACh EC80. inhibition, % at 3 µM. 360,000 tested, 0.73% active;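 active = inhibition above its plate's cutoff, the mean inhibition of sample wells plus 3 SD, cut at about 27% in these data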;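 also: 0% = acetylcholine EC80 with DMSO and 100% = DMSO without agonist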
CHRM5 PAM – human M5 muscarinic receptor positive allosteric modulators, primary screen, CHO-K1 cells, Fluo-8 calcium fluorescence. Muscarinic acetylcholine receptor M5 (Homo sapiens), P08912. CHO-K1 hM5, ACh EC20 PAM; 0% = ACh EC20, 100% = ACh EC100. activation, % at 3 µM. 360,000 tested, 0.3% active. AID 624038, 2012;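 active = activation above the run cutoff, the mean activation of all test compounds plus 3 SD, cut at about 18% in these data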
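Assay system – human M5 receptor in CHO-K1 cells · Read-out – % activation, ACh-normalized · Technique – Fluo-8 calcium fluorescence · Dosing – single-point, 3 µM nominal · Incubation – Fluo-8 loading 80 min at 37 °C plus 30 min room temperature · Repeats – singlicate, one well per test compound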
M5 antag – human M5 muscarinic receptor antagonists, primary screen, CHO cells, Fluo-8 calcium fluorescence; Muscarinic acetylcholine receptor M5 (Homo sapiens), P08912; CHO-hM5 cells, ACh EC80; inhibition, % at 3 µM; 360,000 tested, 0.59% active;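 active = inhibition above a per-plate cutoff, the mean of that plate's test compounds plus 3 SD, cut at about 27% in these data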;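 also: 0% = acetylcholine EC80 with DMSO and 100% = DMSO without agonist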
CHRM4 PAM – human M4 muscarinic receptor positive allosteric modulators, primary screen, CHO-K1 cells, Fluo-8 calcium fluorescence | Muscarinic acetylcholine receptor M4 (Homo sapiens), P08173 | 360,000 tested, 0.4% active | activation, % at 3 µM | CHO-K1 hM4/Gqi5, ACh EC20; 0% = ACh EC20, 100% = maximal ACh;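 active = activation above its plate's cutoff, the mean activation of sample wells plus 3 SD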
M5 ag – human M5 muscarinic receptor agonists, primary screen, CHO-K1 cells, Fluo-8 calcium fluorescence; Muscarinic acetylcholine receptor M5 (Homo sapiens), P08912; CHO-K1 hM5 cells; 0% DMSO wells, 100% maximal acetylcholine response; activation, % at 3 µM; 360,000 tested, 0.19% active; AID 624037, 2012;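 active = activation above the run's mean over test compounds plus 3 SD, cut at about 23% in these data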;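 also: signal is peak over basal fluorescence ratio across the kinetic read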
Active calls of the source: *.

Results for CN(c1ccccc1)S(=O)(=O)c1cccc(NC(=O)c2ccc(Cl)c([N+](=O)[O-])c2)c1 ?
M4 ag: 23; M4 antag: 33*; CHRM5 PAM: -38; M5 antag: 34*; CHRM4 PAM: -16; M5 ag: 3

Results for COc1ccc(NC(=O)Nc2cc(C)cc(C)c2)cn1 ?
M4 ag: 5; M4 antag: 4; CHRM5 PAM: -10; M5 antag: 16; CHRM4 PAM: -2; M5 ag: 0

Results for CC[C@H]1O[C@H](C)CC2=C1C(=O)OC(C)(C)O2 ?
M4 ag: 10; M4 antag: -5; CHRM5 PAM: -1; M5 antag: 2; CHRM4 PAM: 23*; M5 ag: 2

Results for COc1ccc(/C=N/NC(=O)C(=O)N2CCCCCC2)cc1O ?
M4 ag: 2; M4 antag: 1; CHRM5 PAM: 4; M5 antag: 4; CHRM4 PAM: 9; M5 ag: -1

What do the screens show for `Cc1cccc(-c2nnc(NC(=O)c3ccco3)s2)c1`?
M4 ag: 0; M4 antag: 5; CHRM5 PAM: 4; M5 antag: -1; CHRM4 PAM: 3; M5 ag: -3

Results for O=C1CCCN1CCCNS(=O)(=O)c1cccs1 ?
M4 ag: 1; M4 antag: 13; CHRM5 PAM: -1; M5 antag: 7; CHRM4 PAM: 4; M5 ag: -1

What do the screens show for `Cc1cc(C)cc(C(=O)Nc2cccc(NC(=O)c3ccco3)c2)c1`?
M4 ag: 8; M4 antag: -7; CHRM5 PAM: -6; M5 antag: 8; CHRM4 PAM: -6; M5 ag: -2

What do the screens show for `O=C(NC(NC(=S)Nc1cccc(C(=O)O)c1)C(Cl)(Cl)Cl)OCc1ccccc1` (centres undefined)?
M4 ag: 1; M4 antag: -6; CHRM5 PAM: 6; M5 antag: -6; CHRM4 PAM: 11; M5 ag: 1

What do the screens show for `COc1ccc([N+](=O)[O-])cc1NC1CCN(C(=O)c2cccs2)CC1`?
M4 ag: 3; M4 antag: -3; CHRM5 PAM: 5; M5 antag: 3; CHRM4 PAM: 18*; M5 ag: 0

How did COc1ccc(-n2nc(C(=O)NCC(=O)Nc3cc(OC)c(OC)c(OC)c3)c3ccccc3c2=O)cc1OC do in these assays?
M4 ag: 18; M4 antag: 27*; CHRM5 PAM: -13; M5 antag: 17; CHRM4 PAM: -12; M5 ag: 3

How did CC1Cc2cc(-c3csc(NC(=O)Cc4cccs4)n3)ccc2N1S(C)(=O)=O (centres undefined) do in these assays?
M4 ag: 17; M4 antag: 29*; CHRM5 PAM: -18; M5 antag: 14; CHRM4 PAM: -26; M5 ag: 4

How did N#CCC(=O)Nc1ccc(C(=O)NNC(=S)NC2CC2)cc1 do in these assays?
M4 ag: 2; M4 antag: -8; CHRM5 PAM: 10; M5 antag: -18; CHRM4 PAM: 25*; M5 ag: -3

What do the screens show for `CCOC(=O)C1(Cc2ccc(Cl)cc2)CCN(C(C)Cc2ccc(O)c(OC)c2)CC1` (centres undefined)?
M4 ag: 12; M4 antag: 17; CHRM5 PAM: -15; M5 antag: 30*; CHRM4 PAM: -12; M5 ag: 5

Results for CSCCC(NC(=O)COc1ccccc1)C(=O)NCC(C)(C)N1CCOCC1 (centres undefined) ?
M4 ag: 1; M4 antag: -16; CHRM5 PAM: 0; M5 antag: 9; CHRM4 PAM: 5; M5 ag: -1

How did O=C(CN1C(=O)COc2ccccc21)NCCN1CCC(Cc2ccccc2)CC1 do in these assays?
M4 ag: 15; M4 antag: 28*; CHRM5 PAM: -16; M5 antag: 10; CHRM4 PAM: -30; M5 ag: -5

How did Cc1ccc(C)c(NC(=O)CN(C)C(C)C(=O)N2CC(C)CC(C)C2)c1 (centres undefined) do in these assays?
M4 ag: 2; M4 antag: -12; CHRM5 PAM: 19*; M5 antag: -21; CHRM4 PAM: 16; M5 ag: -3

How did O=C(NCO)c1cccnc1 do in these assays?
M4 ag: 0; M4 antag: 4; CHRM5 PAM: 1; M5 antag: 2; CHRM4 PAM: 7; M5 ag: 3

What do the screens show for `Cc1ccccc1C(=O)Nc1ccc(-c2nc3ccc(C(=O)c4ccccc4)cc3[nH]2)cc1`?
M4 ag: 11; M4 antag: 36*; CHRM5 PAM: -23; M5 antag: 24; CHRM4 PAM: -20; M5 ag: -4

How did COc1cc(C(=O)N2CCc3ccccc32)c([N+](=O)[O-])cc1OC do in these assays?
M4 ag: 1; M4 antag: 0; CHRM5 PAM: 0; M5 antag: 0; CHRM4 PAM: -1; M5 ag: 1

Results for COc1ccc([C@@H]2CC=C(C(=O)O)[C@H](c3ccc(F)cc3)N2S(=O)(=O)c2ccccc2C)cc1 ?
M4 ag: 3; M4 antag: 0; CHRM5 PAM: 9; M5 antag: 1; CHRM4 PAM: 3; M5 ag: -1

Results for CN(C)CCCn1c(SCc2c(Cl)cccc2Cl)nnc1-c1ccncc1 ?
M4 ag: 4; M4 antag: 15; CHRM5 PAM: 5; M5 antag: -9; CHRM4 PAM: 22*; M5 ag: -1

Results for CCN(C1CCCCC1)S(=O)(=O)c1ccc(S(=O)(=O)NCCc2ccncc2)cc1 ?
M4 ag: 5; M4 antag: 9; CHRM5 PAM: -10; M5 antag: -1; CHRM4 PAM: -9; M5 ag: 1

Results for COc1ccc(Cn2c(=O)[nH]c3cc(C(=O)N4CCN(c5ccccn5)CC4)ccc3c2=O)cc1 ?
M4 ag: 1; M4 antag: -2; CHRM5 PAM: 7; M5 antag: -1; CHRM4 PAM: 12; M5 ag: -1

What do the screens show for `CN(c1ccccc1)S(=O)(=O)c1cccc(NS(=O)(=O)c2cccc(C(=O)O)c2)c1`?
M4 ag: -2; M4 antag: -7; CHRM5 PAM: 23*; M5 antag: -9; CHRM4 PAM: 8; M5 ag: 4

How did CC(=O)Oc1ccc(N2C(=O)C3C4C=CC(CO)(O4)C3C2=O)cc1 (centres undefined) do in these assays?
M4 ag: 1; M4 antag: -6; CHRM5 PAM: 3; M5 antag: -6; CHRM4 PAM: 12; M5 ag: 0

Compound activity: PubChem, The Scripps Research Institute Molecular Screening Center
